Measurements: ChEMBL document CHEMBL4118271, “Synthesis and antitumor activity of novel 6,7,8-trimethoxy N-aryl-substituted-4-aminoquinazoline derivatives” (Bioorg Med Chem Lett, 2018)
Activity calls are given as the source filed them. No cut-off for these calls is given here.

How the values were obtained:
[1] = test system: SGC-7901; experiment: Induction of morphological changes in human SGC7901 cells assessed as induction of cell break at 1 and 10 uM after 24 to 72 hrs by inverted microscopic analysis; type: functional, cell-based
Outline: (§1)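 SGC7901 cells were seeded and allowed 24 h to settle, then exposed to 0.1% (v/v) DMSO vehicle, to test agent at 1 or 10 μM, or to epirubicin at 1 or 10 μM. Exposure lasted 24, 48 and 72 h. Morphology (shrinkage, size, apoptotic bodies, breakdown) was then observed microscopically.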

[2] = test system: SGC-7901; experiment: Anticancer activity against human SGC7901 cells after 72 hrs by MTT assay; type: functional, cell-based; details: SGC-7901, 72 h
[3] = test system: SGC-7901; experiment: Induction of morphological changes in human SGC7901 cells at 1 uM after 24 hrs by inverted microscopic analysis; type: functional, cell-based; outline: as §1
[4] = test system: SGC-7901; experiment: Anticancer activity against human SGC7901 cells at 1 to 10 uM after 72 hrs by MTT assay; type: functional, cell-based
Outline: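 Growth inhibition of SGC7901 gastric cancer cells tested at single concentrations of 10 and 1 μM for 72 h, read out by MTT assay. Epirubicin served as the positive control at the same concentrations.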

[5] = test system: SGC-7901; experiment: Antiproliferative activity against human SGC7901 cells assessed as formation of apoptotic bodies at 10 uM after 48 to 72 hrs by inverted microscopic analysis; type: functional, cell-based; outline: as §1
[6] = test system: SGC-7901; experiment: Induction of morphological changes in human SGC7901 cells assessed as reduction in cell size at 10 uM after 48 to 72 hrs by inverted microscopic analysis; type: functional, cell-based; outline: as §1
[7] = molecular target: Mitogen-activated protein kinase; ERK1/ERK2 (Homo sapiens) (UniProt P27361+P28482); experiment: Inhibition of EGF-induced ERK1/2 phosphorylation in human SGC7901 cells incubated for 30 mins post 10 min EGF stimulation by Western blot analysis; type: cell-based
Outline: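 SGC7901 cells were grown in RPMI 1640 with 10% serum to 80% confluency and stimulated with 40 ng/ml EGF for 10 min. They were then treated for 30 min with 0.1% (v/v) DMSO or test agent at 1, 10, 20 or 40 μM. Lysates were run on SDS-PAGE and blotted for phospho-ERK1/2, with actin as loading control, ECL detection and densitometry. Three independent experiments were run.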

[8] = test system: SGC-7901; experiment: Induction of morphological changes in human SGC7901 cells assessed as induction of cell shrinking at 10 uM after 48 to 72 hrs by inverted microscopic analysis; type: functional, cell-based; outline: as §1

Mitogen-activated protein kinase; ERK1/ERK2 (Homo sapiens), sequence (P27361 whole entry, looked up): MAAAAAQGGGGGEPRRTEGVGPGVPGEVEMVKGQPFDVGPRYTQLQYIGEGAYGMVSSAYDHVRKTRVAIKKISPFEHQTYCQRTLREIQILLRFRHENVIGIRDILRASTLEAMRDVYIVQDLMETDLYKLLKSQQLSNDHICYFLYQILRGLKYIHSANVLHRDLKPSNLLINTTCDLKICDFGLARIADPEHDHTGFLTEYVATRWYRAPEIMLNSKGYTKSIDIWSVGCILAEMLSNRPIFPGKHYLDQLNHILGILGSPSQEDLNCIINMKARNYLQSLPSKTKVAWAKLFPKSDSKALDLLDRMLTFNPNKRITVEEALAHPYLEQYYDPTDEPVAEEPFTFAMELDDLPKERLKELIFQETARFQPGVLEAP
Mitogen-activated protein kinase; ERK1/ERK2 (Homo sapiens), sequence (P28482 whole entry, looked up): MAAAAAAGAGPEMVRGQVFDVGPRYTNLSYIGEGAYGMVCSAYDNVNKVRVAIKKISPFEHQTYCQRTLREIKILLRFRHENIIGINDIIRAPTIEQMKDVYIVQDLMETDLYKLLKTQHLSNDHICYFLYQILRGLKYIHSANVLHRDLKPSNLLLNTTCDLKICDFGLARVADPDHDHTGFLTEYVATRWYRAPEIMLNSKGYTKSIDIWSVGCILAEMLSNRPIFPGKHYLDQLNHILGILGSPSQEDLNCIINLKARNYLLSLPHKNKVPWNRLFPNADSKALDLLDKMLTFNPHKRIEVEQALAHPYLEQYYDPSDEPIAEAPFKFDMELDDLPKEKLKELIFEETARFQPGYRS

| IC50 [2] [µM] | SMILES | also measured |
| --- | --- | --- |
| 5.16 | COc1cccc2c1C(=O)c1c(O)c3c(c(O)c1C2=O)C[C@@](O)(C(=O)CO)C[C@@H]3O[C@H]1C[C@H](N)[C@@H](O)[C@H](C)O1 [EPIRUBICIN] | Activity [1]: Active |
| > 30 | COc1cc2c(Nc3ccc(F)c(Cl)c3F)ncnc2c(OC)c1OC | – |
| 15 | COc1cc2c(Nc3ccc(Br)c(Cl)c3F)ncnc2c(OC)c1OC | – |
| 10.3 | COc1cc2c(Nc3cc(C(F)(F)F)ccc3F)ncnc2c(OC)c1OC | – |
| 18.4 | COc1cc2c(Nc3cc(Br)ccc3F)ncnc2c(OC)c1OC | – |
| > 30 | COc1cc2c(Nc3ccc(Br)c(F)c3)ncnc2c(OC)c1OC | – |
| 5.82 | C#Cc1cccc(Nc2ncnc3c(OC)c(OC)c(OC)cc23)c1 | – |
| > 30 | COc1cc2c(Nc3cccc(F)c3F)ncnc2c(OC)c1OC | – |
| 0.434 | COc1cc2c(Nc3ccc(B(O)O)cc3)ncnc2c(OC)c1OC | Activity [3]: inactive; Activity [4]: Active; Activity [5]: Active; Activity [6]: Active; inhibition [7]: Dose-dependent effect; Activity [8]: Active |
| > 30 | COc1cc2c(Nc3cccc(C(F)(F)F)c3)ncnc2c(OC)c1OC | – |
| > 30 | COc1cc2c(Nc3ccc(C(F)(F)F)cc3)ncnc2c(OC)c1OC | – |
| 5.42 | COc1cc2c(Nc3ccc(F)c(Cl)c3)ncnc2c(OC)c1OC | – |
| > 30 | COc1cc2c(Nc3cccc(Br)c3F)ncnc2c(OC)c1OC | – |
| > 30 | COc1cc2c(Nc3cccc(Cl)c3F)ncnc2c(OC)c1OC | – |
| 8.64 | COc1cc2c(Nc3cccc(I)c3)ncnc2c(OC)c1OC | – |
